Shown are actives, neighbours in structure and some others; about 3.1% of the full set was active somewhere.
PREPL inh = PREPL enzyme inhibitors, primary screen, biochemical, fluorescence polarization. 320,000 tested, 0.68% active. AID 2751, 2010. inhibition, % at 5.96 µM. recombinant PREPL, fluorescence polarization activity-based probe; in the data active means inhibition above about 43%;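 further: 0% = enzyme with DMSO and 100% = wells lacking enzyme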
MEKK2wt PB1 HTS = modulators of MEK5 binding to wildtype MEKK2, primary screen, biochemical, multiplex bead flow cytometry, Alexa488-MEK5 | binding response (% of control), % at 10 µM | AID 1531, 2009 | 290,000 tested, 1.1% active | Alexa488-MEK5 binding to MEKK2 WT; actives lie on both sides | Mitogen-activated protein kinase kinase kinase 2 (Homo sapiens), Q9Y2U5; in the data active means binding response below about 67% or above about 130%
MEKK3 PB1 HTS = modulators of MEKK3-MEK5 PB1 binding, primary screen, biochemical, wildtype MEKK3, multiplex bead flow cytometry, Alexa488-MEK5 | Mitogen-activated protein kinase kinase kinase 3 (Homo sapiens), Q99759 | bead-based flow cytometry, Alexa488-MEK5 binding to MEKK3; actives lie on both sides; 0 = blocked by unlabeled MEK5, 100 = vehicle | binding response (% of control), % at 10 µM | 290,000 tested, 1.4% active;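 active means binding response more than 3 SD above or below the average of its plate-row segment, actives on both sides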;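 further: Alexa488 bead fluorescence after subtracting the streptavidin-only scavenger bead signal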
UBC13 inh = UBC13 polyubiquitin chain formation inhibitors, primary screen, biochemical, TR-FRET, uHTS; Ubiquitin-conjugating enzyme E2 N (Homo sapiens), P61088; inhibition, % at 20 µM; 330,000 tested, 0.47% active; in the data active means inhibition above about 45%, passing the limit was not always enough
Apaf1 inhib = inhibitors of human Apaf-1 apoptosome, primary screen, biochemical, DEVD-Rh110 fluorescence, uHTS. Apoptotic protease-activating factor 1 (Homo sapiens), O14727. reconstituted apoptosome caspase-3 activity. inhibition, % at 20 µM. 330,000 tested, 0.71% active. AID 489030, 2010; active means inhibition of at least 40% at 20 µM;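 further: plate controls were DMSO wells for no effect and DEVD-CHO caspase inhibitor wells for full effect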
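System – cell-free apoptosome with Apaf-1, procaspase-3 and caspase-9 · Buffer or medium – pH 7.5 Hepes buffer with CHAPS, BSA, DTT · Also added – cytochrome c with DEVD-Rh110 · Times – 30 min compound preincubation, 50 min activation, room temperature · Technique – Rh110 fluorescence intensity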
MEKK2 mut-MEK5 = MEK5 binding signal on mutant MEKK2 PB1, primary screen, biochemical, multiplex bead flow cytometry, Alexa488-MEK5; Alexa488-MEK5 binding to MEKK2 mutant; percent response, % at 10 µM; 290,000 tested, 0.35% active; in the data active means percent response above about 24%, passing the limit was not always enough
MEKK2wt confirm = modulators of MEK5 binding to wildtype MEKK2, confirmation, biochemical, single concentration, multiplex bead flow cytometry | shares compounds with MEKK3 PB1 HTS | Alexa488-MEK5 binding to MEKK2 WT; actives lie on both sides | binding response (% of control), % at 10 µM | 5,900 tested, 2.4% active; in the data active means binding response below about 16% or above about 210%; inactive means in between
MEKK2mut confirm = mutant MEKK2 PB1-MEK5 binding signal retest – biochemical, single concentration, multiplex bead flow cytometry, confirmation; percent response, % at 10 µM; 5,900 tested, 2% active; shares compounds with MEKK3 PB1 HTS; Alexa488-MEK5 binding to MEKK2 mutant; in the data active means percent response mostly above about 71%, no sharp cut-off; inactive means mostly below about 38%;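 further: higher means compound restores mutant binding toward wildtype level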
MEKK3-MEK5 inh = MEKK3 wild-type PB1 binding to MEK5, inhibitors, confirmation, biochemical, bead multiplex flow cytometry, single concentration, wildtype; binding response (% of control), % at 10 µM; AID 1894, 2009; Alexa488-MEK5 binding to MEKK3; active compounds read low; 5,900 tested, 1.8% active; shares compounds with MEKK3 PB1 HTS;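 active means binding response below 72% of control, or above a set upper limit, though filed actives all read lower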;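 further: 100% = DMSO only wells and 0% = binding blocked by excess unlabeled MEK5; lower values mean stronger disruption of MEK5 binding to MEKK3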
* = called active by the depositor; [ ] = remark or other dose.

For CCC(C)NC(=O)/C=C1\Sc2ccccc2NC1=O (centres undefined) the results were PREPL inh -1, MEKK2wt PB1 HTS 109, MEKK3 PB1 HTS 135*, UBC13 inh 2, Apaf1 inhib -4, MEKK2 mut-MEK5 2, MEKK2wt confirm 102, MEKK2mut confirm -3 and MEKK3-MEK5 inh 100.
For S=C(NCc1ccccc1)NCc1ccccc1Cl the results were MEKK2wt PB1 HTS 90, MEKK3 PB1 HTS 98, UBC13 inh -6, Apaf1 inhib -2 and MEKK2 mut-MEK5 -4.
Screening NNC(=O)c1csc(-c2ccc(C(F)(F)F)cc2Cl)n1 returned PREPL inh -8, MEKK2wt PB1 HTS 100, MEKK3 PB1 HTS 98, UBC13 inh 4, Apaf1 inhib 11 and MEKK2 mut-MEK5 -2.
Cc1csc(=O)n1CCC(=O)OCC(=O)Nc1ccc(F)c(F)c1F was read as PREPL inh -10, UBC13 inh -2 and Apaf1 inhib 4.
`COc1ccc(/C=C/C(=O)OCC(=O)NC(C)CCc2ccccc2)cc1` (centres undefined) gave PREPL inh 7, UBC13 inh 0 and Apaf1 inhib 12.
Screening Cc1[nH][nH]c(=O)c1C(c1ccc(-c2ccc(C(=O)O)cc2)o1)c1c(C)[nH][nH]c1=O returned MEKK2wt PB1 HTS 94, MEKK3 PB1 HTS 94 and MEKK2 mut-MEK5 -6.
`CCc1ccc(N2CC(C(=O)OCC(=O)NNC(=O)c3ccccc3)CC2=O)cc1` (centres undefined) gave PREPL inh -5, UBC13 inh 0 and Apaf1 inhib 6.
For O=S(=O)(c1ccc2c(c1)OCCO2)N1CCN(c2cccc(Cl)c2)CC1 the results were PREPL inh -102, MEKK2wt PB1 HTS 87, MEKK3 PB1 HTS 81*[inhibitor], UBC13 inh -2, Apaf1 inhib 12, MEKK2 mut-MEK5 -17, MEKK2wt confirm 98, MEKK2mut confirm -8 and MEKK3-MEK5 inh 101.
CCN(CC)c1ccc(/C=c2/sc3nnc(-c4ccccc4C)n3c2=O)cc1 was read as PREPL inh -15, MEKK3 PB1 HTS 101, UBC13 inh -20, Apaf1 inhib 1, MEKK2 mut-MEK5 318*, MEKK2wt confirm 107, MEKK2mut confirm 37 and MEKK3-MEK5 inh 85.
CCOc1cc(C(=S)N2CCCCC2)ccc1OCC(=O)NCc1ccccc1 was read as PREPL inh 23, MEKK2wt PB1 HTS 87, MEKK3 PB1 HTS 75*[inhibitor], UBC13 inh 3, Apaf1 inhib 1, MEKK2 mut-MEK5 -8, MEKK2wt confirm 107, MEKK2mut confirm 7 and MEKK3-MEK5 inh 106.
Screening CN(Cc1ccccc1Br)C(=O)CSc1nnnn1C1CC1 returned PREPL inh 5, UBC13 inh -3 and Apaf1 inhib 5.

Screening data deposited in PubChem by several laboratories.
